Laboratory results as given in ChEMBL document CHEMBL1138446, “The design, synthesis, and antiviral activity of monofluoro and difluoro analogues of 4'-azidocytidine against hepatitis C virus replication: the discovery of 4'-azido-2'-deoxy-2'-fluorocytidine and 4'-azido-2'-dideoxy-2',2'-difluorocytidine” (J Med Chem, 2009).

Experiments:
[1] = Cytotoxicity against human 2209-23 cells assessed as cell viability by WST-1 assay; type: cell-based
Procedure, shortened: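 Viability of the same 2209-23 replicon cells was measured by the WST-1 assay. Values are reported as CC50.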

[2] = tested on: Hepatitis C virus; assay: Antiviral activity against HCV 1b infected in human 2209-23 cells by replicon assay; type: functional, organism-based, Hepacivirus hominis
[3] = Antiproliferative activity against human 2209-23 cells assessed as [3H]thymidine incorporation by scintillation proximity assay; type: cell-based
Procedure, shortened: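 Proliferation of the GT-1b stable replicon line 2209-23 was measured as tritiated thymidine incorporation into cellular DNA by scintillation proximity assay. Values are reported as IC50.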

[4] = Inhibition of HCV NS5B polymerase-mediated RNA synthesis; parameters: species or system Hepacivirus hominis

Compound	EC50 [2] [nM]	EC50 [4] [nM]	CC50 [1] [µM]	IC50 [3] [µM]
[N-]=[N+]=N[C@]1(CO)O[C@@H](n2ccc(N)nc2=O)C(F)(F)[C@@H]1O	66	–	> 100	–
Nc1ccn([C@@H]2O[C@H](CO)[C@@H](O)[C@@H]2F)c(=O)n1	114	–	> 100	0.174
[N-]=[N+]=N[C@]1(CO)O[C@@H](n2ccc(N)nc2=O)[C@H](O)[C@@H]1O [4'-AZIDOCYTIDINE]	1280	1280	> 2000	> 100
[N-]=[N+]=N[C@]1(CO)O[C@@H](n2ccc(N)nc2=O)[C@@H](F)[C@@H]1O [RO-0622]	24	–	> 100	> 100

Now from value to compound, other results behind:

EC50 [2] [nM]	EC50 [4] [nM]	Compound	CC50 [1] [µM]	IC50 [3] [µM]
> 100000	–	[N-]=[N+]=N[C@]1(CO)O[C@@H](n2ccc(N)nc2=O)[C@H](O)[C@@H]1F	> 100	–
4020	–	[N-]=[N+]=N[C@]1(CO)O[C@@H](n2ccc(N)nc2=O)[C@H](F)[C@@H]1O	> 100	> 100
> 100000	–	[N-]=[N+]=N[C@]1(CO)O[C@@H](n2ccc(N)nc2=O)[C@H](O)[C@H]1F	> 100	–
171	–	[N-]=[N+]=N[C@]1(CO)O[C@@H](n2ccc(N)nc2=O)[C@@H](O)[C@@H]1O	> 1000	> 100
